Source: ChEMBL document CHEMBL1144751, “Synthesis of caged 2,3,3a,7a-tetrahydro-3,6-methanobenzofuran-7(6H)-ones: Evaluating the minimum structure for apoptosis induction by gambogic acid” (Bioorg Med Chem, 2008)
pEC50: −log10 of the molar value.

Legend:
[1] = system: T47D; experiment: Induction of apoptosis in human T47D cells assessed as caspase 3 activation after 24 hrs; format: functional, cell-based
How it was run: (§1)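 Cell-based caspase-3 activation HTS assay. After compound exposure, the fluorogenic caspase-3 substrate N-(Ac-DEVD)-N-ethoxycarbonyl-R110 in caspase buffer was added and incubated 2 h at 37 °C. Fluorescence was read as RFU. Activation is the ratio of net RFU for treated samples to that of control samples. Values are means ± SEM of three or more experiments.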

[2] = system: HCT-116; experiment: Induction of apoptosis in human HCT116 cells assessed as caspase 3 activation after 24 hrs; format: functional, cell-based; conditions: HCT-116, 24 h; how it was run: as §1
[3] = system: SNU-398; experiment: Induction of apoptosis in human SNU398 cells assessed as caspase 3 activation after 24 hrs; format: functional, cell-based; conditions: SNU-398, 24 h; how it was run: as §1
[4] = system: T47D; experiment: Growth inhibition of human T47D cells after 48 hrs by CellTiter-Glo assay; format: functional
How it was run: (§2)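 T47D, HCT116 and SNU398 cells from ATCC, run in 96-well format. Cells were exposed continuously to test compound for 48 h, then given CellTiter-Glo reagent, mixed by agitation, held 10–15 min at room temperature and read by luminescence. GI50 is the concentration giving 50% inhibition relative to untreated control cells. Values are means ± SEM of three experiments.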

[5] = system: HCT-116; experiment: Growth inhibition of human HCT116 cells after 48 hrs by CellTiter-Glo assay; format: functional; conditions: HCT-116, 48 h; how it was run: as §2
[6] = system: SNU-398; experiment: Growth inhibition of human SNU398 cells after 48 hrs by CellTiter-Glo assay; format: functional; conditions: SNU-398, 48 h; how it was run: as §2

SMILES | pEC50 [1] | pEC50 [2] | pEC50 [3] | GI50 [4] [nM] | GI50 [5] [nM] | GI50 [6] [nM]
CC(C)=CC[C@@]12OC(C)(C)C3C[C@H](C=C4C(=O)c5ccccc5O[C@]431)C2=O | 5.52 | 5.64 | 6.05 | 200 | 200 | 200
C=CC[C@@]12OCC3C[C@H](C=C4C(=O)c5ccccc5O[C@]431)C2=O | < 4.70 | 5.15 | 5.24 | 1600 | 1600 | 1900
CC(C)=CCC[C@]1(C)C=Cc2c(O)c3c(c(CC=C(C)C)c2O1)O[C@]12C(C[C@H]4CC1C(C)(C)O[C@@]2(C/C=C(\C)C(=O)O)C4=O)C3=O (stereo partly drawn) | < 4.70 | < 4.70 | < 4.70 | > 20000 | > 20000 | > 20000
C=CC[C@@]12C=C(C(=O)c3ccccc3)[C@]3(CC=C)C(CO[C@@]3(CC=C)C1=O)C2 | < 4.70 | < 4.70 | < 4.70 | > 20000 | > 20000 | > 20000
CC(C)=CCC[C@]1(C)C=Cc2c(O)c3c(c(CC=C(C)C)c2O1)O[C@]12C(=C[C@@H]4C[C@H]1C(C)(C)O[C@@]2(C/C=C(/C)C(=O)O)C4=O)C3=O [GAMBOGIC ACID] | 6.15 | 6.15 | 6.15 | 200 | 100 | 200

Continued, values first:

pEC50 [1] | pEC50 [2] | pEC50 [3] | GI50 [4] [nM] | GI50 [5] [nM] | GI50 [6] [nM] | SMILES
5.23 | < 4.70 | 5.29 | 1400 | 1500 | 1500 | C=CC[C@]12OCC3C[C@@]4(Oc5ccccc5C(=O)C4=C[C@@H]31)C2=O
5.32 | 5.44 | 5.60 | 1000 | 900 | 1200 | CC(C)=CC[C@]12OC(C)(C)C3C[C@@]4(OC(c5ccccc5)=CC(=O)C4=C[C@@H]31)C2=O
5.57 | 5.72 | 5.82 | 300 | 200 | 300 | CC(C)=CC[C@]12OC(C)(C)C3C[C@@]4(Oc5ccccc5C(=O)C4=C[C@@H]31)C2=O
< 4.70 | < 4.70 | < 4.70 | > 20000 | > 20000 | > 20000 | C=CC[C@@]12OCC3C[C@H](CC4C(=O)c5ccccc5O[C@@]341)C2=O (stereo partly drawn)
< 4.70 | < 4.70 | < 4.70 |  |  |  | C=CC[C@@]12CC3CO[C@](CC=C)(C1=O)[C@@]3(CC=C)C=C2C(=O)c1ccccc1
5.29 | 5.27 | 5.59 | 1400 | 1100 | 1200 | CC(C)=CC[C@@]12OC(C)(C)C3C[C@H](C=C4C(=O)C=C(c5ccccc5)O[C@]431)C2=O
